Source: ChEMBL document CHEMBL1143389, “Synthesis, structure and antibacterial activity of new 2-(1-(2-(substituted-phenyl)-5-methyloxazol-4-yl)-3-(2-substitued-phenyl)-4,5-dihydro-1H-pyrazol-5-yl)-7-substitued-1,2,3,4-tetrahydroisoquinoline derivatives” (Bioorg Med Chem, 2009)
In brackets after ≈: the same amount, converted by molar mass.

Key:
Bacillus subtilis = assay: Antimicrobial activity against Bacillus subtilis ATCC 6633 after 24 hrs by MTT assay; assay type: functional; settings: ATCC 6633, 24 h
Summary of the method: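 Mueller-Hinton medium (casein hydrolysate, soluble starch, beef extract). Compounds were serially diluted in DMSO in medium, with an inoculum of about 10⁵ cfu/mL, and incubated at 37 °C for 24 h. MIC was read visually. MTT (2 mg/mL in PBS, pH 7.4) was then added for 4–5 h at room temperature. Dye was extracted with isopropanol containing 5% 1 mol/L HCl for 12 h, and OD was read at 550 nm.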

Escherichia coli = assay: Antimicrobial activity against Escherichia coli after 24 hrs by MTT assay
Staphylococcus aureus = assay: Antimicrobial activity against Staphylococcus aureus ATCC 6538 after 24 hrs by MTT assay; settings: ATCC 6538, 24 h
Pseudomonas fluorescens = assay: Antimicrobial activity against Pseudomonas fluorescens ATCC 13525 after 24 hrs by MTT assay; settings: ATCC 13525, 24 h
DNA gyrase = DNA gyrase (Staphylococcus aureus, UniProt P0A0K8+P20831); assay: Inhibition of Staphylococcus aureus DNA gyrase; assay type: protein-complex assay
[1] = Inhibition of Bacillus subtilis DNA gyrase
Summary of the method: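 Gyrase purified from B. subtilis cells at 0–4 °C. Cells were lysed with lysozyme in HEPES-KOH pH 8.0/sucrose/Mg acetate/DTT/PMSF for 2.5 h, then treated with KCl–Brij. The cleared lysate at 0.2 M KCl went onto a column, eluted with ATP–Mg acetate–KCl, then high KCl, then urea, and was dialyzed to 0.05 M KCl. The read-out was DNA supercoiling activity.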

| Compound | MIC (Bacillus subtilis) | MIC (Escherichia coli) | MIC (Staphylococcus aureus) | MIC (Pseudomonas fluorescens) | IC50 (DNA gyrase) | IC50 [1] |
| --- | --- | --- | --- | --- | --- | --- |
| C=Cc1ccccc1-c1nc(N2N=C(c3ccccc3C(F)(F)F)CC2N2CCc3ccccc3C2)c(C)o1 (configuration not stated) | 12.5 µg/mL (≈ 23.6 µM) | > 50 µg/mL | 12.5 µg/mL (≈ 23.6 µM) | 50 µg/mL (≈ 94.6 µM) | – | – |
| C=Cc1ccccc1-c1nc(N2N=C(c3ccccc3F)CC2N2CCc3ccccc3C2)c(C)o1 (configuration not stated) [TETRAPHENYLPHOSPHONIUM_CHLORIDE] | 50 µg/mL (≈ 104 µM) | 50 µg/mL (≈ 104 µM) | 50 µg/mL (≈ 104 µM) | 50 µg/mL (≈ 104 µM) | > 261000 nM | > 125 µg/mL |
| Cc1oc(-c2ccc(F)cc2F)nc1N1N=C(c2ccccc2F)CC1N1CCc2ccccc2C1 (configuration not stated) | 25 µg/mL (≈ 51.2 µM) | 25 µg/mL (≈ 51.2 µM) | 6.25 µg/mL (≈ 12.8 µM) | 25 µg/mL (≈ 51.2 µM) | – | – |
| C=Cc1ccccc1-c1nc(N2N=C(c3ccccc3C(F)(F)F)CC2N2CCc3ccc(OC)cc3C2)c(C)o1 (configuration not stated) | 6.25 µg/mL (≈ 11.2 µM) | 50 µg/mL (≈ 89.5 µM) | 6.25 µg/mL (≈ 11.2 µM) | 3.12 µg/mL (≈ 5.59 µM) | – | – |
| COc1ccc2c(c1)CN(C1CC(c3ccccc3)=NN1c1nc(-c3ccccc3F)oc1C)CC2 (configuration not stated) | 25 µg/mL (≈ 51.8 µM) | > 50 µg/mL | 25 µg/mL (≈ 51.8 µM) | > 50 µg/mL | – | – |
| COc1ccc2c(c1)CN(C1CC(c3ccccc3)=NN1c1nc(-c3ccc(F)cc3F)oc1C)CC2 (configuration not stated) | 6.25 µg/mL (≈ 12.5 µM) | 50 µg/mL (≈ 99.9 µM) | 6.25 µg/mL (≈ 12.5 µM) | 25 µg/mL (≈ 49.9 µM) | – | – |
| COc1ccc2c(c1)CN(C1CC(c3ccccc3)=NN1c1nc(-c3ccccc3C(F)(F)F)oc1C)CC2 (configuration not stated) | 12.5 µg/mL (≈ 23.5 µM) | 50 µg/mL (≈ 93.9 µM) | 25 µg/mL (≈ 46.9 µM) | > 50 µg/mL | – | – |
| COc1ccc2c(c1)CN(C1CC(c3ccccc3C(F)(F)F)=NN1c1nc(-c3ccccc3F)oc1C)CC2 (configuration not stated) | 12.5 µg/mL (≈ 22.7 µM) | 50 µg/mL (≈ 90.8 µM) | 50 µg/mL (≈ 90.8 µM) | 50 µg/mL (≈ 90.8 µM) | – | – |
| Cc1oc(-c2ccccc2C(F)(F)F)nc1N1N=C(c2ccccc2)CC1N1CCc2ccccc2C1 (configuration not stated) | 12.5 µg/mL (≈ 24.9 µM) | 50 µg/mL (≈ 99.5 µM) | 25 µg/mL (≈ 49.7 µM) | 50 µg/mL (≈ 99.5 µM) | – | – |
| COc1ccc2c(c1)CN(C1CC(c3ccc(Cl)cc3Cl)=NN1c1nc(-c3ccccc3C(F)(F)F)oc1C)CC2 (configuration not stated) | 3.12 µg/mL (≈ 5.2 µM) | > 50 µg/mL | 1.56 µg/mL (≈ 2.6 µM) | > 50 µg/mL | – | – |
| Cc1oc(-c2ccccc2F)nc1N1N=C(c2ccc(Cl)cc2Cl)CC1N1CCc2ccccc2C1 (configuration not stated) | 3.12 µg/mL (≈ 5.99 µM) | 50 µg/mL (≈ 95.9 µM) | 3.12 µg/mL (≈ 5.99 µM) | > 50 µg/mL | 10500 nM | 1 µg/mL (≈ 1.92 µM) |
| C=Cc1ccccc1-c1nc(N2N=C(c3ccc(-c4ccco4)cc3)CC2N2CCc3ccccc3C2)c(C)o1 (configuration not stated) | 3.12 µg/mL (≈ 5.93 µM) | > 50 µg/mL | 1.56 µg/mL (≈ 2.97 µM) | 50 µg/mL (≈ 94.9 µM) | – | – |

Other lines, results leading:

| MIC (Bacillus subtilis) | MIC (Escherichia coli) | MIC (Staphylococcus aureus) | MIC (Pseudomonas fluorescens) | IC50 (DNA gyrase) | IC50 [1] | Compound |
| --- | --- | --- | --- | --- | --- | --- |
| 0.39 µg/mL (≈ 0.805 µM) | 3.12 µg/mL (≈ 6.45 µM) | 1.56 µg/mL (≈ 3.22 µM) | 3.12 µg/mL (≈ 6.45 µM) | – | – | NC[C@H]1O[C@H](O[C@H]2[C@H](O)[C@@H](O[C@H]3O[C@H](CO)[C@@H](O)[C@H](N)[C@H]3O)[C@H](N)C[C@@H]2N)[C@H](O)[C@@H](O)[C@@H]1O [KANAMYCIN] |
| 1.56 µg/mL (≈ 3.01 µM) | > 50 µg/mL | 3.12 µg/mL (≈ 6.03 µM) | 25 µg/mL (≈ 48.2 µM) | – | – | Cc1oc(-c2ccccc2F)nc1N1N=C(c2ccc(-c3ccco3)cc2)CC1N1CCc2ccccc2C1 (configuration not stated) |
| 3.12 µg/mL (≈ 5.59 µM) | 50 µg/mL (≈ 89.4 µM) | 3.12 µg/mL (≈ 5.59 µM) | > 50 µg/mL | – | – | C=Cc1ccccc1-c1nc(N2N=C(c3ccc(Cl)cc3Cl)CC2N2CCc3ccc(OC)cc3C2)c(C)o1 (configuration not stated) |
| 3.12 µg/mL (≈ 5.47 µM) | > 50 µg/mL | 3.12 µg/mL (≈ 5.47 µM) | > 50 µg/mL | – | – | Cc1oc(-c2ccccc2C(F)(F)F)nc1N1N=C(c2ccc(Cl)cc2Cl)CC1N1CCc2ccccc2C1 (configuration not stated) |
| 3.12 µg/mL (≈ 5.2 µM) | 25 µg/mL (≈ 41.6 µM) | 3.12 µg/mL (≈ 5.2 µM) | 12.5 µg/mL (≈ 20.8 µM) | – | – | COc1ccc2c(c1)CN(C1CC(c3ccccc3C(F)(F)F)=NN1c1nc(-c3ccccc3C(F)(F)F)oc1C)CC2 (configuration not stated) |
| 0.78 µg/mL (≈ 1.38 µM) | 25 µg/mL (≈ 44.1 µM) | 0.78 µg/mL (≈ 1.38 µM) | 50 µg/mL (≈ 88.2 µM) | 441 nM | 0.125 µg/mL (≈ 0.221 µM) | COc1ccc2c(c1)CN(C1CC(c3ccc(-c4ccco4)cc3)=NN1c1nc(-c3ccc(F)cc3F)oc1C)CC2 (configuration not stated) |
| 3.12 µg/mL (≈ 5.61 µM) | > 50 µg/mL | 3.12 µg/mL (≈ 5.61 µM) | 25 µg/mL (≈ 44.9 µM) | – | – | C=Cc1ccccc1-c1nc(N2N=C(c3ccc(-c4ccco4)cc3)CC2N2CCc3ccc(OC)cc3C2)c(C)o1 (configuration not stated) |
| 1.56 µg/mL (≈ 2.61 µM) | 50 µg/mL (≈ 83.5 µM) | 1.56 µg/mL (≈ 2.61 µM) | 25 µg/mL (≈ 41.8 µM) | 418 nM | 0.25 µg/mL (≈ 0.418 µM) | COc1ccc2c(c1)CN(C1CC(c3ccc(-c4ccco4)cc3)=NN1c1nc(-c3ccccc3C(F)(F)F)oc1C)CC2 (configuration not stated) |
| 3.12 µg/mL (≈ 6.03 µM) | 50 µg/mL (≈ 96.4 µM) | 6.25 µg/mL (≈ 12.1 µM) | 50 µg/mL (≈ 96.4 µM) | – | – | COc1ccc2c(c1)CN(C1CC(c3ccccc3F)=NN1c1nc(-c3ccc(F)cc3F)oc1C)CC2 (configuration not stated) |
